Assay [1] concerns U-937. Kind of assay: Cytotoxicity against human U937 cells assessed as combinational index measured at fraction affected value of 0.68 in presence of vorinostat at 10 uM incubated for 72 hrs by CellTiter-Glo Luminescent cell viability assay. Type of assay: functional. The gist of the method:
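Viability after 72 h of single-agent or combined treatment with the HDAC inhibitor (0.05–0.25 μM) and the EZH2 inhibitor. EZH2 inhibitor range: U937 5–25 μM; RH4 10–50 μM. Synergy was assessed by combination index and isobologram analysis.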

The test system of assay [2] is U-937. Kind of assay: Cytotoxicity against human U937 cells assessed as combinational index measured at fraction affected value of […] in presence of vorinostat at 25 uM incubated for 72 hrs by CellTiter-Glo Luminescent cell viability assay. The format is functional. On the technique in general: ATP-based viability assays read luminescence as a measure of living cells.

Assay [3] addresses T1, Protein deacetylase HDAC6 (Homo sapiens) (UniProt Q9UBN7).
T1 sequence (whole entry): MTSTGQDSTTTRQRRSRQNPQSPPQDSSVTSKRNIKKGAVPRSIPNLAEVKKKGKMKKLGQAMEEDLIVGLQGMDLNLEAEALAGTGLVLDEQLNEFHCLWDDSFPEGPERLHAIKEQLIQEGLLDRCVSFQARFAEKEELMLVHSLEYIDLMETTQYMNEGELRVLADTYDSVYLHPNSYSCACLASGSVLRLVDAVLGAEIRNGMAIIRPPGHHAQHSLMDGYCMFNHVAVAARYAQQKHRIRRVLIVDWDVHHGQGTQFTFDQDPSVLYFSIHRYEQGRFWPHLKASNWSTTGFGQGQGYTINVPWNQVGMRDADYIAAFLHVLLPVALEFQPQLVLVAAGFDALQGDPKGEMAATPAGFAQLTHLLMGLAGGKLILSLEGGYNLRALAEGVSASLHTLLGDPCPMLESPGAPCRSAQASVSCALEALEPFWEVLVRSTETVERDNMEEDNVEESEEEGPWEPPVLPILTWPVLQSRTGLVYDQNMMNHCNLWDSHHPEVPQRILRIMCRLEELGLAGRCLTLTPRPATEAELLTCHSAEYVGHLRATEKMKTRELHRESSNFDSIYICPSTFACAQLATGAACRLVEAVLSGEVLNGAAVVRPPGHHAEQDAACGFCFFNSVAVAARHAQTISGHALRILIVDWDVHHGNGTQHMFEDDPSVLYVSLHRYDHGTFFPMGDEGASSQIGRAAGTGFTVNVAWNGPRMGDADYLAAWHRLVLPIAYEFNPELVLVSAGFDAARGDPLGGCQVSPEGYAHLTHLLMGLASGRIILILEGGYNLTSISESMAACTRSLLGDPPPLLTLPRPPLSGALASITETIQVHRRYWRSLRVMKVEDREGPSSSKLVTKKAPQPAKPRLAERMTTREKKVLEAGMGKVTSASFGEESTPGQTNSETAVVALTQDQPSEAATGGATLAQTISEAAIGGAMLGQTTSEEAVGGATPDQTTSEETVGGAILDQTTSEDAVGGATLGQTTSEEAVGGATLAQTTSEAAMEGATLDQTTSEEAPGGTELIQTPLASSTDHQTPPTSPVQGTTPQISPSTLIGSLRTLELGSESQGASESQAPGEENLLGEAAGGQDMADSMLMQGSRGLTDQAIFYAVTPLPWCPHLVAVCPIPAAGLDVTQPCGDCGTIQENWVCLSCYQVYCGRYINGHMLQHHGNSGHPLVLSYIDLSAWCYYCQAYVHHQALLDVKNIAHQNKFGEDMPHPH
Briefly: Inhibition of HDAC6 in human RH4 cells assessed as acetylated alpha-tubulin level at 50 uM incubated for 72 hrs by Western blot analysis. The format is cell-based. In general terms: A western blot detects proteins with antibodies after separation by electrophoresis.

For assay [4], the target named is T2, Histone-lysine N-methyltransferase EZH2 (Homo sapiens, UniProt Q15910). Briefly: Inhibition of EZH2 in human RH4 cells assessed as H3K27me3 level at 50 uM incubated for 72 hrs by Western blot analysis. Type of assay: cell-based.
Assay [5] has as its target T2, Histone-lysine N-methyltransferase EZH2. Kind of assay: Inhibition of EZH2 in human RH4 cells assessed as H3K27me3 level at 50 uM incubated for 96 hrs by Western blot analysis. The format is cell-based.
Assay [6] addresses Histone deacetylase (Homo sapiens) (UniProt Q13547+O15379+Q9UBN7+Q92769+Q9UQL6+Q8WUI4+Q9BY41+Q96DB2+P56524+Q9UKV0+Q969S8). Kind of assay: Inhibition of HDAC in human U937 cells assessed as Ac-H3 level at 50 uM incubated for 96 hrs by Western blot analysis (reference value: 1). The format is cell-based. Conditions: U-937.
In assay [7] the target is T2, Histone-lysine N-methyltransferase EZH2. Briefly: Inhibition of EZH2 in human U937 cells assessed as H3K27me3 level at 50 uM in presence of vorinostat incubated for 96 hrs by Western blot analysis (reference value: 1). Type of assay: cell-based. The note with it: U-937. The gist of the method: (§1)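 U937 leukemia cells given EZH2 inhibitor 50 μM together with HDAC inhibitor 0.5 μM; Western blot at 96 and 120 h for H3K27me3 or acetyl-H3, actin as loading control; densitometry normalized to loading control then to DMSO vehicle.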

Assay [8] has the same target. Briefly: Inhibition of EZH2 in human U937 cells assessed as H3K27me3 level at 50 uM in presence of vorinostat incubated for 120 hrs by Western blot analysis (reference value: 1). Conditions: U-937. Type of assay: cell-based. The method in brief:
as §1

The test system of a further assay is THP-1. Kind of assay: Cytotoxicity against human THP1 cells assessed as reduction in cell viability incubated for 72 hrs by CellTiter-Glo Luminescent cell viability assay. The format is functional, cell-based. The note with it: THP-1, 72 h. The method in brief:
(§2)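 Antiproliferative IC50 after 72 h of treatment. Values are means of three independent experiments, each measured in triplicate, ± SD.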

The subject of the next assay is U-87 MG. Kind of assay: Cytotoxicity against human U87 cells assessed as reduction in cell viability incubated for 72 hrs by CellTiter-Glo Luminescent cell viability assay. Type of assay: functional, cell-based, U-87MG ATCC. The method in brief:
as §2

Assay [9] concerns U-937. Kind of assay: Cell cycle arrest in human U937 cells assessed as subG1 accumulation at 25 uM incubated for 72 hrs by propidium iodide staining based flow cytometry (reference value: 4.9 %). The format is functional. On the technique in general: A flow cytometer gives signals particle by particle.
In assay [10] the test system is U-937. Kind of assay: Induction of apoptosis in human U937 cells assessed as late apoptotic cells at 10 uM incubated for 72 hrs by annexin V-FITC staining based flow cytometry (reference value: 0.7 %). The format is functional.
Assay [11] relates to U-937. Briefly: Induction of apoptosis in human U937 cells assessed as late apoptotic cells at 25 uM incubated for 72 hrs by annexin V-FITC staining based flow cytometry (reference value: 0.7 %). The format is functional.
Assay [12] is described as follows: Induction of apoptosis in human RH4 cells assessed as viable cells at 14 uM incubated for 72 hrs by annexin V-FITC staining based flow cytometry (reference value: 86.6 %). The format is functional. The note with it: Rh4, 72 h, read-out: Activity.
Assay [13] can be described thus: Induction of apoptosis in human RH4 cells assessed as late apoptotic cells at 14 uM incubated for 72 hrs by annexin V-FITC staining based flow cytometry (reference value: 2.1 %). The format is functional.
The nature of assay [14]: Induction of apoptosis in human RH4 cells assessed as early apoptotic cells at 28 uM incubated for 72 hrs by annexin V-FITC staining based flow cytometry (reference value: 10.8 %). The format is functional.
Another assay relates to U-87MG ATCC. Briefly: Upregulation of snail in human U87 cells at 5 to 25 uM incubated for 24 hrs by Western blot analysis. Type of assay: functional, cell-based. The method in brief: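 U87 glioblastoma cells exposed for 24 h at 5, 10 and 25 μM, with DMSO vehicle as control. Snail and E-cadherin protein levels were read by Western blot, with tubulin as the loading control.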

Activity calls are given as the source filed them. The calls are words filed in the database; no cut-off is given here.

T2 sequence (Q15910 whole entry, looked up): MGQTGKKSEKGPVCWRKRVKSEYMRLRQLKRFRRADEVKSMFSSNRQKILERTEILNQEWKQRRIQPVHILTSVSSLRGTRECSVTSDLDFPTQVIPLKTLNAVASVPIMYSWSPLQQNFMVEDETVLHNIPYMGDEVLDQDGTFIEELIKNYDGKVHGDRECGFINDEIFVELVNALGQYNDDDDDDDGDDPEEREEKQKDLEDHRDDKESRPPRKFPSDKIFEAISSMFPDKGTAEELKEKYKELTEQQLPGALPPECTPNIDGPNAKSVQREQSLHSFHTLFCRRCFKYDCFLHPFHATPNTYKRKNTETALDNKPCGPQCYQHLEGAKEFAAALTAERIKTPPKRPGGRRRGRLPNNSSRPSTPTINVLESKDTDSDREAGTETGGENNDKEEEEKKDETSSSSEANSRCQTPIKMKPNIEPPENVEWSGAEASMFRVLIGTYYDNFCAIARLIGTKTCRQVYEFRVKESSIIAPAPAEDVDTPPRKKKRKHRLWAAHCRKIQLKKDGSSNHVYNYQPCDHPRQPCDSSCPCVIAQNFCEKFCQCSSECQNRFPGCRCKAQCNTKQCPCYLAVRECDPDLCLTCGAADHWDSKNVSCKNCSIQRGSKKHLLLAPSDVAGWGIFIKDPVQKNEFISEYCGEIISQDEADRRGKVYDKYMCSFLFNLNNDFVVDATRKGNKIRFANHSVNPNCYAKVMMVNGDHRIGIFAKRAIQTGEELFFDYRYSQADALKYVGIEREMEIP

For the compound `Cc1cc(C)c(CNC(=O)c2cc(C)n(-c3ccccc3)c2C)c(=O)[nH]1`, the CI with U-937 [1] worked out at 0.14; in the assay on U-937 [2], 0.04. The fold change (FC) came out at 0.6 in assay [3]; 0.3 in [4]; 0.3 in [5]; 1.4 in assay [6]; 1.1 in assay [7]; 0.6 in assay [8].
What is called IC50 is the point on the concentration scale where inhibition reaches its midpoint. With `Cc1cc(C)c(CNC(=O)c2cc(C)n(-c3cccc(NC(=O)CCCCCCC(=O)NO)c3)c2C)c(=O)[nH]1`, the results for the half-inhibitory concentration (IC50) in the assay with THP-1 and in the assay with U-87 MG were 12 µM and 20 µM, respectively. Besides, the Activity worked out at 36.1% in the assay with U-937 [9]; 0.7% with U-937 [10]; 1.4% in the assay with U-937 [11]; 3.2% in [13]; 26.5% in assay [14]. For the same compound, the viability at 14 µM in [12] came to 82.5%. Also, in the assay on U-87MG ATCC, the result was inactive.

The values are drawn from ChEMBL document CHEMBL4613315, “Design of First-in-Class Dual EZH2/HDAC Inhibitor: Biochemical Activity and Biological Evaluation in Cancer Cells” (ACS Med Chem Lett, 2020).
